RBBP9 inh: inhibitors of human serine hydrolase RBBP9. O75884. recombinant RBBP9, FP-Rh probe fluorescence polarization. inhibition, % at 7.94 µM. 220,000 tested, 0.2% active. AID 1515;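 active = inhibition above the campaign mean of all tested compounds plus 3 SD, cut at about 14% in these data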
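System: RBBP9 protein / Buffer or medium: Tris/NaCl buffer pH 8.0 with 0.1% Pluronic / Probe or stimulus: Serine-hydrolase probe FP-Rh, 375 nM pre-mixing / Dosing: 7.94 µM single dose, 0.794% DMSO / Times: enzyme-compound preincubation 30 min, then probe labeling 45 min, 25 °C / Technique: fluorescence polarization (mP), excitation 525 nm, emission 598 nm / Replication: singlicate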
TbHK1 inh: blocks Trypanosoma brucei hexokinase 1 activity. 220,000 tested, 0.11% active. AID 1430. inhibition, % at 10 µM. recombinant TbHK1, G6PDH-coupled NADH A340;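 active = inhibition of 50% or more in the single-dose primary screen; inactive = inhibition below 50%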
SDO1 yeast rescue: sdo1-depleted yeast growth rescue; S. cerevisiae sdo1-depleted JHY4D growth rescue, OD600 30 h; hits give high values; pdr5 snq2 efflux-pump mutant strain; z-score at 10 µM; 140,000 tested, 0.21% active; AID 817;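 active = z-score above 3 at both the 24 hr and the 30 hr optical density reads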
Yeast growth inh: yeast BB579 growth reduction in restrictive medium; 140,000 tested, 0.51% active; inhibition, % at 10 µM; S. cerevisiae BB579 growth, OD615, 48 h; AID 804;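 active = inhibition above a set limit, 3 SD over the mean compound inhibition, cut at about 44% in these data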
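Test system: Saccharomyces cerevisiae DeaD strain BB579, replicative lifespan model yeast | Buffer or medium: Restrictive CSMM-D medium | Doses: One dose, 10 µM compound with 0.25% DMSO | Incubation: 48 h exposure, 30 °C | Detection: Culture absorbance at 615 nm | Control set: Amphotericin B at 10 µg/mL as positive control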
Yeast life ext: yeast lifespan extension. S. cerevisiae growth with nicotinamide, OD615; deaD strain in restrictive glucose medium. inhibition of the nicotinamide effect, % at 10 µM. 130,000 tested, 0.68% active. AID 775;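 active = inhibition above a set limit, placed 3 SD over the median of all compounds, cut at about 26% in these data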
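Assay system: engineered S. cerevisiae DeaD replicative-lifespan strain, galactose-grown log-phase cells; medium: restrictive CSMM-D dextrose medium; also added: nicotinamide, 1.5 mM, co-present with compound; schedule: 48 h compound exposure at 30 °C, humidified; detection: absorbance at 615 nm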
p47phox inh: p47phox (human) inhibition; P14598; p47phox/p22phox peptide binding, fluorescence polarization, 2 h; inhibition, % at 24.7 µM; 220,000 tested, 0.53% active;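 active = inhibition above about 30%, limit read from the data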
Target sequence (P14598 whole entry, looked up): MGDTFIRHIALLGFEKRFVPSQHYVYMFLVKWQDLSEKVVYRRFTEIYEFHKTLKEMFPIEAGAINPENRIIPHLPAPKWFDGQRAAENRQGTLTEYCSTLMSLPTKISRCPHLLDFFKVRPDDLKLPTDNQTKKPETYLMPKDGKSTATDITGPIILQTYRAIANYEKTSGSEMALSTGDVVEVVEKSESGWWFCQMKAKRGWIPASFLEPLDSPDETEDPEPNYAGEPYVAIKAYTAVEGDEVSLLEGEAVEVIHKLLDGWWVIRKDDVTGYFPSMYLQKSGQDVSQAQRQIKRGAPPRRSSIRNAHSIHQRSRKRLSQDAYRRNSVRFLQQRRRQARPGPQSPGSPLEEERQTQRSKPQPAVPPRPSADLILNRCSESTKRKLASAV
G6PDH counter: inhibits Leuconostoc G6PDH, counter-screen for TbHK1 inhibitors; purified G6PDH, NADH absorbance, 1 h; 210 tested, 7% active; inhibition, % at 10 µM; shares compounds with TbHK1 inh;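 active = at least 50% inhibition in the glucose-6-phosphate dehydrogenase coupled counterscreen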
TbHK1 rescreen: T. brucei hexokinase 1 inhibition, rescreen | AID 2560 | shares compounds with TbHK1 inh | recombinant TbHK1, G6PDH-coupled NADH A340 absorbance | inhibition, % at 10 µM | 210 tested, 10% active;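 active = inhibition of at least 50% in both of the two screening runs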
Of the large screens only hits and unclear results are named; the others gave an inactive call (follow-up assays come after a bar, where shown). Compounds with a hit are over-represented: about 1.6% of the library has one in this group of screens.

CC(=O)c1c(C(C)=O)c(C)n(NC(=O)c2ccccc2O)c1C	none
CCN1/C(=C/C=C/c2oc3ccc4ccccc4c3[n+]2CC)Oc2ccc3ccccc3c21	TbHK1 inh 100 (no result: SDO1 yeast rescue, Yeast growth inh, Yeast life ext) | G6PDH counter 132 | TbHK1 rescreen 85
O=C(COc1ccc(Cl)cc1)NCCc1ccccn1	none (no result: SDO1 yeast rescue, Yeast growth inh, Yeast life ext)
CCCCc1oc2ccccc2c1C(=O)c1cc(I)c(OCCN(CC)CC)c(I)c1	TbHK1 inh 63, Yeast growth inh 99 | G6PDH counter inactive | TbHK1 rescreen inactive
Cc1cc(=O)[nH]c(N/N=C/c2c(O)n(-c3ccccc3)c(=O)c3ccccc23)n1	TbHK1 inh 56 | G6PDH counter inactive | TbHK1 rescreen inactive
COc1ccc(CC/C(=N\O)C2(O)CCCCC2)cc1	TbHK1 inh 74 | G6PDH counter inactive | TbHK1 rescreen inactive
CCS(=O)(=O)N1CCC(C(=O)NCCN2CCN(Cc3ccccc3)CC2)CC1	TbHK1 inh 50 | G6PDH counter inactive | TbHK1 rescreen inactive
Cc1cccc(C(=O)NC(=S)NNC(=O)c2ccc(Cl)cc2)c1	TbHK1 inh 62 | G6PDH counter inactive | TbHK1 rescreen inactive
Cc1onc(-c2ccccc2)c1CNC(=O)C1COc2ccccc2O1 (stereo not drawn)	none (no result: SDO1 yeast rescue, Yeast growth inh, Yeast life ext)
O=C1CCC(C(=O)NCCCn2ccnc2)N1 (stereo not drawn)	TbHK1 inh 58 | G6PDH counter inactive | TbHK1 rescreen inactive
CC(=O)Nc1ccc2c(c1)OCCO2	none (no result: p47phox inh)
COC(=O)c1[nH]c2ccccc2c1NC(=O)c1c(F)cccc1F	none (no result: SDO1 yeast rescue, Yeast growth inh, Yeast life ext)
COc1ccc(CCCC(=O)N/N=C/c2cccc(OC)c2O)cc1C	TbHK1 inh 63 | G6PDH counter inactive | TbHK1 rescreen inactive
Cc1ccc(C(=O)N2CCc3ccccc32)o1	none
O=C(CCC(=O)Nc1ccc(Oc2ccccc2)cc1)NCCO	TbHK1 inh 50 | G6PDH counter inactive | TbHK1 rescreen inactive
CC(C)(C)c1ccc(S(=O)(=O)N2CCN(c3ncccn3)CC2)cc1	none (no result: SDO1 yeast rescue, Yeast growth inh, Yeast life ext)
CCOC(=O)/C(C#N)=C\c1cn(C)c2ccccc12	none (no result: SDO1 yeast rescue, Yeast growth inh, Yeast life ext)
NC(=O)C1CCN(C(=O)CN(c2cccc(C(F)(F)F)c2)S(=O)(=O)c2ccccc2)CC1	TbHK1 inh 52 | G6PDH counter inactive | TbHK1 rescreen inactive
CCOc1ccc(N2C(=O)CN(CC(=O)OC)C2=S)cc1	none (no result: SDO1 yeast rescue, Yeast growth inh, Yeast life ext)
O=C(Nc1ccc2c(c1)OCCO2)C1CCCN(S(=O)(=O)c2cccs2)C1 (stereo not drawn)	TbHK1 inh 58 | G6PDH counter inactive | TbHK1 rescreen inactive
COc1cccc2c1OC1(C)CC2NC(=O)N1Cc1ccccc1 (stereo not drawn)	none
COc1ccc(C(=O)Nc2cc(Cl)ccc2C(=O)O)cc1	TbHK1 inh 53 (no result: SDO1 yeast rescue, Yeast growth inh, Yeast life ext) | G6PDH counter inactive | TbHK1 rescreen 65
Cc1[nH]n(-c2ccccc2)c(=O)c1C(c1cccc([N+](=O)[O-])c1O)c1c(C)[nH]n(-c2ccccc2)c1=O	none
CC1(C(=O)CSc2n[nH]c(-c3ccccc3Cl)n2)CCC(=O)O1 (stereo not drawn)	TbHK1 inh 67 | G6PDH counter inactive | TbHK1 rescreen inactive
O=c1cc(-c2ccc(O)cc2)oc2ccccc12	none (no result: SDO1 yeast rescue, Yeast growth inh, Yeast life ext)
O=C(CSc1nnc(COc2ccccc2)o1)NCCc1ccccc1	TbHK1 inh 73 | G6PDH counter inactive | TbHK1 rescreen inactive
O=C(Nc1ccc2c(c1)OCCO2)C1CCN(S(=O)(=O)c2cccs2)CC1	none
C/C(Cl)=C/Cn1c(=O)c2c(nc(Br)n2Cc2ccccc2)n(C)c1=O	TbHK1 inh 58 | G6PDH counter inactive | TbHK1 rescreen inactive
COCCNc1nc(-c2ccc(OC)cc2)c(-c2ccc(OC)cc2)s1	none (no result: SDO1 yeast rescue, Yeast growth inh, Yeast life ext)
O=C(O)CCN=C1CCCc2ccccc2N1	TbHK1 inh 54 | G6PDH counter inactive | TbHK1 rescreen inactive
O=C(Nc1ccc2c(c1)OCO2)C1CCCN(S(=O)(=O)c2cccs2)C1 (stereo not drawn)	TbHK1 inh 55 | G6PDH counter inactive | TbHK1 rescreen inactive

Compound activity as filed in PubChem BioAssay.
